Test results as given in PMC9298202 (Chemmedchem, 2021).

Assays:
[1] = test system: Leishmania infantum amastigote forms; experiment: In vitro activity on amastigote; assay type: cell-based
J774.2 macrophages = experiment: Cytotoxicity in J774.2 macrophages; assay type: cell-based; settings: Mus musculus, J774.2, 72 h, read-out: Toxicity in macrophages IC50
[2] = test system: Trypanosoma cruzi SN3 trypomastigote forms; experiment: Trypomastigote activity, T. cruzi SN3; assay type: cell-based
[3] = test system: Trypanosoma cruzi SN3 epimastigote forms; experiment: Epimastigote assay, T. cruzi SN3; assay type: cell-based
Method in brief: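 SN3 epimastigotes (Rhodnius prolixus isolate, Colombia) were grown at 28 °C in Grace's Insect Medium + 10% inactivated FBS. Exponential-phase cells were plated at 5×10^4 parasites/well with test compound in MTL medium at 100, 50, 25, 12,5 and 6,25 µM. Counts after 72 h used a Neubauer chamber. IC50 came from linear regression of Kc values; SI = Vero IC50/epimastigote IC50.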

[4] = test system: Leishmania braziliensis amastigote forms; experiment: In vitro activity on amastigote; assay type: cell-based
Method in brief: (§1)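 J774.2 macrophages were infected with promastigotes, which became intracellular amastigotes within 1 day; test compounds were then added. IC50 came from linear regression of Kc values at 1, 10, 25 and 200 µM, averaging four determinations.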

[5] = test system: Leishmania donovani promastigote forms; experiment: In vitro activity on promastigote; assay type: cell-based
Method in brief: (§2)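 Extracellular promastigotes were tested at 1, 10, 25 and 200 µM, and IC50 was derived by linear regression from Kc values, averaging four determinations.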

[6] = test system: Leishmania infantum promastigote forms; experiment: In vitro activity on promastigote; assay type: cell-based
[7] = test system: Fe-SOD in T. cruzi epimastigotes; experiment: Fe-SOD inhibition, T. cruzi; assay type: biochemical, Trypanosoma cruzi; settings: extent reached in the tested concentration range (Figure 9)
Method in brief: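 Promastigotes or T. cruzi epimastigotes were grown in MTL (HBSS + 10% heat-inactivated FBS) at 26 °C to ~1×10^7/mL. Log-phase cells were pelleted and held 24 h at 27 °C to excrete SOD. Filtered supernatant was fractionated with 35% then 85% ammonium sulphate and desalted on Sephadex G-25. Activity was measured as NBT reduction (methionine, riboflavin, Triton X-100) at 560 nm before and after 10 min UV illumination.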

[8] = test system: Trypanosoma cruzi SN3 amastigote forms; experiment: Amastigote assay, T. cruzi SN3; assay type: cell-based
Method in brief: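 Vero cells in RPMI + 10% inactivated FBS (37 °C, 5% CO2) were seeded at 1×10^4 cells/well on coverslips for 2 days. They were infected 10:1 with SN3 metacyclic forms, obtained by 12-day culture of epimastigotes at 28 °C in modified Grace's medium (~40% metacyclic). After 24 h, cells were washed and exposed to 6.25–100 µM for 72 h. Giemsa-stained amastigotes were counted; IC50 from four determinations; SI used Vero IC50.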

Vero cells = experiment: Cytotoxicity in Vero cells; assay type: cell-based; settings: Chlorocebus sabaeus, Vero, 72 h, read-out: Vero cells toxicity IC50
Method in brief: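 Vero cells were grown in RPMI + 10% inactivated FBS at 37 °C in humidified 5% CO2. They were resuspended at 1×10^5 cells/mL, cultured 2 days, then given fresh medium with test compound for 72 h. Viability was read by flow cytometry. IC50 was derived by linear regression from Kc values; results average four determinations.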

[9] = test system: Leishmania braziliensis promastigote forms; experiment: In vitro activity on promastigote; assay type: cell-based
Method in brief: as §2

[10] = test system: Leishmania donovani amastigote forms; experiment: In vitro activity on amastigote; assay type: cell-based
Method in brief: as §1

[11] = L. infantum, IC50 macrophages toxicity/IC50 activity
[12] = T. cruzi SN3, IC50 Vero cell toxicity/IC50 activity
[13] = L. braziliensis, IC50 macrophages toxicity/IC50 activity
[14] = L. donovani, IC50 macrophages toxicity/IC50 activity

- IC50 ([1]; Leishmania infantum, read-out: Activity IC50 Amastigote forms): 11.9 ± 0.7 µM
- IC50 ([2]; Trypanosoma cruzi, read-out: Activity IC50 Trypomastigote forms): 1.3 ± 0.6 µM
- IC50 ([3]; Trypanosoma cruzi, read-out: Activity IC50 Epimastigote forms): 9.4 ± 0.7 µM
- IC50 ([4]; Leishmania braziliensis, read-out: Activity IC50 Amastigote forms): 6.6 ± 0.6 µM
- IC50 ([5]; Leishmania donovani, read-out: Activity IC50 Promastigote forms): 2 ± 0.4 µM
- IC50 ([6]; Leishmania infantum, read-out: Activity IC50 Promastigote forms): 14.7 ± 0.6 µM
- extent of inhibition of enzyme activity [7]: approximately 50%
- IC50 ([8]; Trypanosoma cruzi, read-out: Activity IC50 Amastigote forms): 2.4 µM
- IC50 ([9]; Leishmania braziliensis, read-out: Activity IC50 Promastigote forms): 7.6 ± 0.5 µM
- IC50 ([10]; Leishmania donovani, read-out: Activity IC50 Amastigote forms): 2.7 ± 0.3 µM
SMILES: c1ccc2c(NCCCn3ccnc3)ncnc2c1 [3 b, N ‐[3‐(1H‐imidazol‐1‐yl)propyl]quinazolin‐4‐amine]
- Selectivity index Amastigote forms [1, 11]: 4
- IC50 (J774.2 macrophages): 45.9 ± 2.8 µM
- Selectivity index Trypomastigote forms [2, 12]: 93
- Selectivity index Epimastigote forms [3, 12]: 13
- Selectivity index Amastigote forms [4, 13]: 7
- Selectivity index Promastigote forms [5, 14]: 23
- Selectivity index Promastigote forms [6, 11]: 3
- Selectivity index Amastigote forms [8, 12]: 50
- IC50 (Vero cells): 121 ± 6.3 µM
- Selectivity index Promastigote forms [9, 13]: 6
- Selectivity index Amastigote forms [10, 14]: 17
